Results published in ChEMBL document CHEMBL1152629, “Discovery and structure-activity relationship analysis of Staphylococcus aureus sortase A inhibitors” (Bioorg Med Chem, 2009).
Values after ≈ are worked out from the molar mass of the structure shown. Active and inactive are the calls of the source. No cut-off for these calls is given here.

Legend:
[1] = Inhibition of Staphylococcus aureus sortase A deltaN59 mutant assessed as Dap(Dnp) hydrolysis by FRET assay
Staphylococcus aureus [2] = assay: Antimicrobial activity against Staphylococcus aureus Newman by microtiter broth dilution method; format: functional
Summary of the method: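 S. aureus Newman overnight culture diluted to OD600 0.01, incubated at 37 °C, diluted to OD600 0.005; compound added at final 0.1–100 µM. OD600 followed during overnight growth at 37 °C in plate reader. Growth percentage relative to no-inhibitor cultures and to 10 µg/mL erythromycin. Triplicate.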

Staphylococcus aureus [3] = test system: Staphylococcus aureus
[4] = Inhibition of Staphylococcus aureus sortase A deltaN59 mutant assessed as Dap(Dnp) hydrolysis by FRET assay based enzyme kinetics assay; conditions: read-out: Ki(app)
[5] = Inhibition of Bacillus anthracis sortase A by FRET-based enzyme kinetics assay; conditions: read-out: Ki(app)
Summary of the method: (§1)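 B. anthracis SrtA (1.5–15 µM final) preincubated 1 h at 25 °C with compound (0.08–400 µM final, Me2SO) in 20 mM HEPES, 5 mM CaCl2, pH 7.5. Reaction started with 100 µM Abz-LPETG-Dap(Dnp) substrate. Fluorescence read at ex 335/em 420 nm. IC50 from fit of initial velocities, three independent data sets, Hill equation.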

[6] = Inhibition of Bacillus anthracis sortase A by FRET assay; summary of the method: as §1

SMILES: Cc1cccc(-n2ncc(Cl)c(Cl)c2=O)c1
- IC50 [1]: > 50 µM

SMILES: CC1=NN(c2ccc(Cl)cc2)C(=O)/C1=C/Nc1ccc([N+](=O)[O-])cc1
- IC50 [1]: 48 µM

SMILES: CN1C(=O)/C(=C/c2ccc(-c3ccccc3)o2)SC1=S
- IC50 [1]: 405 µM

SMILES: CC1=NN(c2ccccc2)C(=S)/C1=C/Nc1ccc([N+](=O)[O-])cc1
- MIC (Staphylococcus aureus [2]): > 1000 µM
- Activity (Staphylococcus aureus [3]): 58%

SMILES: CCOc1cnn(-c2ccccc2)c(=O)c1Cl
- IC50 [1]: 1 µM

SMILES: CCSc1c(S)cnn(-c2ccccc2)c1=O
- Activity (Staphylococcus aureus [2]): inactive
- Ki [4]: 1.4 µM
- Ki [5]: 0.3 µM

SMILES: COc1cnn(-c2ccccc2)c(=O)c1S
- IC50 [1]: 9.3 µM

SMILES: CC1=NN(c2ccccc2)C(=S)/C1=C/Nc1ccc(C)c(C)c1
- IC50 [1]: 52 µM

SMILES: COc1c(Cl)cnn(C2CCCCC2)c1=O
- IC50 [1]: > 50 µM

SMILES: CCOc1cnn(-c2cccc(C)c2)c(=O)c1Cl
- IC50 [1]: > 50 µM

SMILES: O=C1/C(=C/c2cc([N+](=O)[O-])cc(Br)c2O)SC(=S)N1c1cccc(Cl)c1
- IC50 [1]: 17 µM

SMILES: CC1=NN(c2ccccc2)C(=S)/C1=C/Nc1ccccc1Cl
- IC50 [1]: 54 µM

SMILES: Cc1ccc(N2C(=O)/C(=C/c3cc(Br)c(O)c([N+](=O)[O-])c3)SC2=S)c(C)c1
- IC50 [1]: 35 µM

SMILES: CC1=NN(c2ccccc2)C(=S)/C1=C/Nc1ccccc1O
- IC50 [1]: 22 µM

SMILES: CCOc1c(S)cnn(-c2ccc([N+](=O)[O-])cc2)c1=O
- IC50 [1]: 30 µM

SMILES: CCOc1cnn(C2CCCCC2)c(=O)c1Cl
- IC50 [1]: > 50 µM

SMILES: CC1=NN(c2ccccc2)C(=S)/C1=C/NC1CCCCC1
- IC50 [1]: 115 µM

SMILES: CC1=NN(c2ccccc2)C(=S)/C1=C/Nc1ccc(Br)cc1
- Activity (Staphylococcus aureus [2]): inactive
- IC50 [1]: 39 µM

SMILES: CCN1C(=O)/C(=C/c2ccc(-c3ccccc3[N+](=O)[O-])o2)SC1=S
- IC50 [1]: 104 µM

SMILES: CCOc1c(Cl)cnn(C2CCCCC2)c1=O
- IC50 [1]: > 50 µM

SMILES: Cc1ccc(N2C(=O)/C(=C/c3cc([N+](=O)[O-])cc(Br)c3O)SC2=S)c(C)c1
- MIC (Staphylococcus aureus [2]): 10 µM (≈ 4.65 µg/mL)
- Activity (Staphylococcus aureus [3]): 84%
- IC50 [1]: 3.7 µM

SMILES: CSc1cnn(-c2ccccc2)c(=O)c1O
- IC50 [1]: > 50 µM

SMILES: COc1c(Cl)cnn(-c2cccc(F)c2)c1=O
- IC50 [1]: > 50 µM

SMILES: CN1C(=O)/C(=C/c2cc([N+](=O)[O-])cc(Br)c2O)SC1=S
- IC50 [1]: 14 µM

SMILES: CCSc1c(O)cnn(-c2ccccc2)c1=O
- IC50 [6]: > 50 µM
- IC50 [1]: > 50 µM

SMILES: Cc1ccc(N2C(=O)/C(=C/c3cccc([N+](=O)[O-])c3)SC2=S)c(C)c1
- IC50 [1]: 119 µM

SMILES: CSc1cnn(-c2ccccc2)c(=O)c1Cl
- IC50 [1]: > 50 µM

SMILES: COc1c(S)cnn(-c2cccc(Cl)c2)c1=O
- MIC (Staphylococcus aureus [2]): > 1000 µM
- Activity (Staphylococcus aureus [3]): 50%
- IC50 [1]: 4.5 µM

SMILES: CCOc1cnn(-c2ccc([N+](=O)[O-])cc2)c(=O)c1Cl
- IC50 [1]: 219 µM

SMILES: CCOc1c(Cl)cnn(-c2cccc(F)c2)c1=O
- IC50 [1]: > 50 µM

SMILES: CCOc1c(Cl)cnn(-c2cccc(C)c2)c1=O
- IC50 [1]: > 50 µM

SMILES: CCOc1c(S)cnn(-c2cccc(C)c2)c1=O
- IC50 [1]: 3.3 µM

SMILES: Cc1ccc(/C=C2\SC(=S)N(c3cccc(Cl)c3)C2=O)cc1[N+](=O)[O-]
- IC50 [1]: > 1000 µM

SMILES: O=c1c(Cl)c(Cl)cnn1-c1cc(Cl)cc(Cl)c1
- IC50 [1]: 61 µM

SMILES: CCOc1c(Cl)cnn(-c2ccc([N+](=O)[O-])cc2)c1=O
- IC50 [1]: > 50 µM

SMILES: CCOc1c(Cl)cnn(-c2ccccc2)c1=O
- IC50 [1]: > 50 µM

SMILES: CC1=NN(c2ccc(Cl)cc2)C(=O)/C1=C/Nc1ccc([N+](=O)[O-])cc1C
- IC50 [1]: 45 µM

SMILES: CC1=NN(c2ccccc2)C(=S)/C1=C/Nc1ccc(/N=N/c2ccccc2)cc1
- Activity (Staphylococcus aureus [2]): inactive
- IC50 [1]: 9 µM

SMILES: Cc1cccc(N2C(=O)/C(=C/c3cc([N+](=O)[O-])cc(Br)c3O)SC2=S)c1
- IC50 [1]: 15 µM

SMILES: COc1c(Cl)cnn(-c2cccc(C)c2)c1=O
- IC50 [1]: > 50 µM

SMILES: C=CCN1C(=O)/C(=C/c2ccc(-c3ccccc3)o2)SC1=S
- IC50 [6]: 27 µM
- IC50 [1]: 199 µM

SMILES: CCOc1c(Cl)cnn(-c2cc(Cl)cc(Cl)c2)c1=O
- IC50 [1]: > 50 µM

SMILES: CC1=NN(c2ccccc2)C(=S)/C1=C/Nc1c(Br)cc(Br)cc1Br
- Activity (Staphylococcus aureus [2]): inactive
- Ki [5]: 1.7 µM

SMILES: CC1=NN(c2ccccc2)C(=S)/C1=C/Nc1ccc([N+](=O)[O-])cc1[N+](=O)[O-]
- IC50 [1]: 6.8 µM

SMILES: CCOc1c(SSc2ccccn2)cnn(-c2ccccc2)c1=O
- Ki [4]: 0.03 µM

SMILES: CCOc1c(SS)cnn(-c2ccccc2)c1=O
- IC50 [6]: 1.2 µM
- IC50 [1]: 1.5 µM

SMILES: CC1=NN(c2ccc(C)cc2)C(=O)/C1=C/Nc1ccc([N+](=O)[O-])cc1
- IC50 [1]: 62 µM

SMILES: O=c1c(Cl)c(Cl)cnn1C1CCCCC1
- IC50 [6]: 14 µM
- IC50 [1]: > 50 µM

SMILES: CC1=NN(c2ccccc2)C(=S)/C1=C/Nc1ccc(C)cc1C
- IC50 [1]: 68 µM

SMILES: O=c1c(Cl)c(Cl)cnn1-c1cccc(Br)c1
- IC50 [1]: > 50 µM

SMILES: CC1=NN(c2ccccc2)C(=S)/C1=C/Nc1ccc(I)cc1
- IC50 [1]: 42 µM

SMILES: CCOc1c(Cl)cnn(-c2cccc(Br)c2)c1=O
- IC50 [1]: > 50 µM

SMILES: O=c1c(Cl)c(Cl)cnn1-c1cccc(F)c1
- IC50 [1]: > 50 µM

SMILES: CCOc1cnn(-c2ccccc2)c(=O)c1S
- IC50 [1]: 4.4 µM

SMILES: O=c1c(Cl)c(Cl)cnn1-c1ccc([N+](=O)[O-])cc1
- IC50 [1]: > 50 µM

SMILES: CCOc1c(S)cnn(-c2cccc(F)c2)c1=O
- IC50 [1]: 5.5 µM

SMILES: O=C1/C(=C/c2cc([N+](=O)[O-])cc(Br)c2O)SC(=S)N1c1ccc([N+](=O)[O-])cc1
- IC50 [1]: 12 µM

SMILES: CCOc1cnn(-c2cccc(Br)c2)c(=O)c1Cl
- IC50 [1]: > 50 µM

SMILES: CCOc1c(S)cnn(-c2ccccc2)c1=O
- Ki [4]: 0.2 µM

SMILES: CCOc1cnn(-c2cccc(F)c2)c(=O)c1Cl
- IC50 [1]: > 50 µM

SMILES: COc1c(Cl)cnn(-c2ccccc2)c1=O
- IC50 [1]: > 50 µM

SMILES: O=c1c(Cl)c(Cl)cnn1-c1ccccc1
- IC50 [1]: > 50 µM

SMILES: O=c1c(OCc2ccccc2)c(O)cnn1-c1ccccc1
- IC50 [6]: > 50 µM
- IC50 [1]: > 50 µM

SMILES: CCOc1cnn(-c2cccc(C)c2)c(=O)c1S
- Activity (Staphylococcus aureus [2]): inactive
- IC50 [1]: 3.1 µM

SMILES: CCn1ncc(SC)c(O)c1=O
- IC50 [1]: > 50 µM

SMILES: COc1c(O)cnn(-c2ccccc2)c1=O
- IC50 [6]: > 50 µM
- IC50 [1]: > 50 µM

SMILES: CC1=NN(c2ccccc2)C(=S)/C1=C/Nc1ccc([N+](=O)[O-])cc1Br
- IC50 [1]: 8.9 µM

SMILES: CC(=O)c1ccc(/N=C2\C(=O)NN=C2C)cc1
- IC50 [1]: 26 µM

SMILES: CCOc1c(S)cnn(-c2cccc(Br)c2)c1=O
- IC50 [1]: > 50 µM

SMILES: CC1=NN(c2ccccc2)C(=O)/C1=C/Nc1ccc([N+](=O)[O-])cc1
- Ki [4]: 0.3 µM
- IC50 [1]: 56 µM

SMILES: COc1c(Cl)cnn(-c2cc(Cl)cc(Cl)c2)c1=O
- IC50 [1]: > 50 µM

SMILES: O=C(/C=C/c1ccc([N+](=O)[O-])cc1)c1ccccc1
- IC50 [1]: 51 µM

SMILES: CCOc1c(S)cnn(C2CCCCC2)c1=O
- IC50 [1]: 17.9 µM

SMILES: CC1=NOC(=O)/C1=N\c1ccc([N+](=O)[O-])cc1
- IC50 [1]: 17 µM

SMILES: CCCN1C(=O)/C(=C/c2ccc(-c3ccccc3)o2)SC1=S
- IC50 [1]: 186 µM

SMILES: CCOc1cnn(-c2cc(Cl)cc(Cl)c2)c(=O)c1S
- IC50 [6]: 5.2 µM
- IC50 [1]: 166 µM

SMILES: CC1=NN(c2ccccc2)C(=S)/C1=C/Nc1ccccn1
- Activity (Staphylococcus aureus [2]): inactive
- IC50 [6]: 1.4 µM
- IC50 [1]: 0.76 µM

SMILES: CC1=NN(c2ccccc2)C(=S)/C1=C/Nc1ccc([N+](=O)[O-])cc1O
- IC50 [1]: 9.6 µM

SMILES: CCOc1c(S)cnn(-c2cc(Cl)cc(Cl)c2)c1=O
- IC50 [1]: 301 µM

SMILES: COc1c(Cl)cnn(-c2cccc(Br)c2)c1=O
- IC50 [1]: > 50 µM

SMILES: CCOc1cnn(-c2cccc(F)c2)c(=O)c1S
- IC50 [6]: 0.9 µM
- IC50 [1]: 5.7 µM

SMILES: O=C1/C(=C/c2ccc(-c3ccccc3)o2)SC(=S)N1Cc1ccccc1
- IC50 [1]: 492 µM

SMILES: CC1=NN(c2ccccc2)C(=S)/C1=C/Nc1cc([N+](=O)[O-])ccc1O
- IC50 [1]: 14 µM

SMILES: CCOc1c(SSC)cnn(-c2ccccc2)c1=O
- Ki [4]: 0.4 µM

SMILES: CCN1C(=O)/C(=C/c2ccc(-c3cccc(Cl)c3)o2)SC1=S
- IC50 [1]: 109 µM
